Assay results taken from ChEMBL document CHEMBL4038278, “Structural modifications of diarylpyrimidines (DAPYs) as HIV-1 NNRTIs: Synthesis, anti-HIV activities and SAR” (Bioorg Med Chem, 2017).

Key:
[1] = Inhibition of HIV-1 3B wild type reverse transcriptase infected in human MT4 cells assessed as protection against virus-induced cytopathic effect measured at 5 days post infection by MTT assay; assay type: cell-based; settings: Human immunodeficiency virus 1, 3B, MT4, 120 h
In short: (§1)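 MT-4 cells spun down (5 min, 220 g), resuspended at 6 x 10^5 cells/mL and infected with 100-300 CCID50 virus. Serial 5-fold compound dilutions added at infection, triplicate wells. After 5 days, viability read by MTT reduction at 540 and 690 nm using the median of three wells. […] Mean of at least three independent experiments.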

[2] = system: Human immunodeficiency virus 2; experiment: Antiviral activity against HIV-2 ROD infected in human MT4 cells assessed as protection against virus induced cytopathic effect measured at 5 days post infection by MTT assay; assay type: functional, cell-based; settings: Human immunodeficiency virus 2, ISOLATE ROD, MT4, 120 h; in short: as §1
[3] = Cytotoxicity against human MT4 cells assessed as reduction in cell viability after 5 days by MTT assay; assay type: cell-based
In short: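 Mock-infected exponentially growing MT-4 cells (6 x 10^5 cells/mL) given serial 5-fold compound dilutions in triplicate wells in parallel with the infected series. Viability measured by MTT after 5 days, absorbance at 540/690 nm, median of three wells. […] Mean of at least three independent experiments.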

[4] = Selectivity index, ratio of CC50 for human MT4 cells to EC50 for HIV-1 3B wild type reverse transcriptase infected in human MT4 cells; assay type: toxicity, cell-based; settings: read-out: Ratio CC50/EC50
In short: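 SI calculated as CC50 in mock-infected MT-4 cells divided by EC50 against HIV-1 IIIB. Both values come from the same 5-day MTT run, with infected and mock-infected triplicate series tested in parallel.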

| SMILES | EC50 [1] [µM] | EC50 [2] [µM] | CC50 at 120 h [3] [µM] | selectivity ratio [4] |
| --- | --- | --- | --- | --- |
| COc1ccccc1COc1ccnc(Nc2ccc(C#N)cc2)n1 | 0.027 | > 8.9 | 8.9 | 356 |
| N#Cc1ccc(Nc2nccc(OCc3cccc(C#N)c3)n2)cc1 | 0.18 | > 4.1 | 4.1 | 23 |
| N#Cc1ccc(Nc2nccc(OCc3cccc(Br)c3)n2)cc1 | 0.048 | > 221 | 221 | 4600 |
| N#Cc1ccc(Nc2nccc(OCc3ccccc3Cl)n2)cc1 | 0.034 | > 146 | 146 | 4420 |
| N#Cc1ccc(Nc2nccc(OCc3cc(F)ccc3Br)n2)cc1 | 0.039 | > 190 | 190 | 4870 |
| N#Cc1ccc(Nc2nccc(OCc3cccc(F)c3)n2)cc1 | 0.014 | > 105 | 105 | 7500 |
| COc1ccc(COc2ccnc(Nc3ccc(C#N)cc3)n2)cc1 | 1 | > 102 | 102 | 102 |
| N#Cc1ccc(Nc2nccc(OCc3cccnc3)n2)cc1 | 0.77 | > 6.4 | 6.4 | 8 |
| Cc1cc(C#N)cc(C)c1Oc1nc(Nc2ccc(C#N)cc2)nc(N)c1Br [ETRAVIRINE] | 0.0042 |  | 1.9 |  |
| N#Cc1ccc(Nc2nccc(OCc3ccccc3Br)n2)cc1 | 0.036 | > 130 | 130 | 3610 |
| N#Cc1ccc(Nc2nccc(OCc3cccc(C(F)(F)F)c3)n2)cc1 | 0.61 | > 118 | 118 | 193 |
| N#Cc1ccc(Nc2nccc(OCc3ccc(Br)cc3F)n2)cc1 | 0.22 | > 141 | 141 | 641 |
| O=C1Nc2ccc(Cl)cc2[C@@](C#CC2CC2)(C(F)(F)F)O1 [EFAVIRENZ] | 0.0073 |  |  |  |
| CN(C)c1ccnc(Nc2ccc(C#N)cc2)n1 | > 34 | > 34 | 34 | < 1 |
| N#Cc1ccc(Nc2nccc(OCc3ccccc3C(F)(F)F)n2)cc1 | 1.7 | > 173 | 173 | 102 |
| Cc1ccnc2c1NC(=O)c1cccnc1N2C1CC1 [NEVIRAPINE] | 0.21 |  | > 15 |  |
| COc1cc(COc2ccnc(Nc3ccc(C#N)cc3)n2)cc(OC)c1 | 0.0089 | > 44 | 44.2 | 4940 |
| Cc1cc(C)nc(Sc2ccnc(Nc3ccc(C#N)cc3)n2)n1 | 27 | > 224 | 224 | 8 |

| SMILES | EC50 [1] [µM] | EC50 [2] [µM] | CC50 at 120 h [3] [µM] | selectivity ratio [4] |
| --- | --- | --- | --- | --- |
| Cc1ccccc1COc1ccnc(Nc2ccc(C#N)cc2)n1 | 0.16 | > 12 | 12 | 75 |
| N#Cc1ccc(Nc2nccc(NCc3ccccn3)n2)cc1 | 0.0076 | > 8.5 | 8.5 | 1120 |
| CC(C)Nc1cccnc1N1CCN(C(=O)c2cc3cc(NS(C)(=O)=O)ccc3[nH]2)CC1 [DELAVIRDINE] | 0.037 |  | 23 |  |
| Cc1cn([C@H]2C[C@H](N=[N+]=[N-])[C@@H](CO)O2)c(=O)[nH]c1=O [ZIDOVUDINE] | 0.011 |  |  |  |
| Cc1ccc(COc2ccnc(Nc3ccc(C#N)cc3)n2)cc1 | 0.16 | > 81 | 81 | 495 |
| N#Cc1ccc(Nc2nccc(OCc3ccc4ccccc4c3)n2)cc1 | 0.17 | > 212 | 212 | 1250 |
| COc1cccc(COc2ccnc(Nc3ccc(C#N)cc3)n2)c1 | 0.025 | > 118 | 118 | 4720 |
| N#Cc1ccc(Nc2nccc(OCc3ccc(Cl)cc3)n2)cc1 | 0.84 | > 156 | 156 | 186 |
| N#Cc1ccc(Nc2nccc(OCc3ccc(Br)cc3)n2)cc1 | 4.7 | > 16 | 16 | 3.4 |
| N#Cc1ccc(COc2ccnc(Nc3ccc(C#N)cc3)n2)cc1 | 1.4 | > 209 | 209 | 149 |
| Cc1cccc(COc2ccnc(Nc3ccc(C#N)cc3)n2)c1 | 0.0088 | > 30 | 30 | 3410 |
| N#Cc1ccc(Nc2nccc(OCc3ccc(F)cc3)n2)cc1 | 0.92 | > 81 | 81 | 88 |
| N#Cc1ccc(Nc2nccc(OCc3cccc4ccccc34)n2)cc1 | 0.015 | > 7.7 | 7.7 | 513 |
| N#Cc1ccc(Nc2nccc(OCc3ccccc3F)n2)cc1 | 0.0058 | > 151 | 151 | 26000 |
| N#Cc1ccc(Nc2nccc(OCc3ccccc3)n2)cc1 | 0.022 | > 13 | 13 | 591 |
| N#Cc1ccc(Nc2nccc(OCc3ccccc3C#N)n2)cc1 | 0.014 | > 113 | 113 | 8070 |
| N#Cc1ccc(Nc2nccc(OCc3cccc(Cl)c3)n2)cc1 | 0.049 | > 153 | 153 | 3120 |
